DENV2 CPE rescue – inhibitors of DENV2 cytopathic effect, primary screen, cell-based, plate reader, single concentration; DENV2-infected cells, cytopathic effect rescue; CPE inhibition, % at 9.99 µM; actives 1.7% (n = 350,000); AID 651640, 2012; in the data active means CPE inhibition above about 20%, passing the limit was not always enough; inconclusive means no clear call, values can overlap the other calls; tested in BHK-21 cells;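 further: 0% = median of neutral control wells and 100% = median of positive control wells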
PGC1a acetyl inh – inhibitors of PGC1a acetylation signal, primary screen, cell-based, U2OS, AlphaScreen, inhibitor mode; AlphaScreen anti-acetyl-lysine; with virally co-expressed GCN5 acetyltransferase; inhibition, % at 15.6 µM; actives 0.17% (n = 350,000); AID 651687, 2012;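 active means every replicate shows inhibition of at least 40%; inconclusive means mean inhibition at least 40% but some replicate below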;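 further: 0% = neutral control wells and 100% = positive control wells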
Cneo AK release – Cryptococcus neoformans cell lysis inducers, primary screen, AK release luminescence, single concentration; C. neoformans lysis, adenylate kinase release luminescence, 4 h; normalised: neutral wells 0, clomiphene wells 100; lysis activity, % at 15 µM; actives 0.2% (n = 360,000); AID 651654, 2012;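 active means mean lysis activity across replicates of at least 80%, whatever share of replicates individually reach that level; inactive means mean lysis activity below 80%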
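Material: C. neoformans cells | Amount: Yeast cell density of 5 × 10^6 cells/mL | Medium: Fresh YPD growth medium | Dosing: Single dose | Times: Static 4 h at 37 °C with compound, 1 h detection | Detection: AK luminescence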
Xi reactivation – activators of inactive X chromosome reactivation, primary screen, imaging, XiGFP fibroblasts, GFP high-content imaging, set 2; XiGFP mouse fibroblasts, % GFP-positive cells imaging, 3 d; cells co-treated with 5-aza-dC sensitizer; scaled so ellipticine positive control = 100%; actives 0.055% (n = 360,000); activation, % at 7.58 µM;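 active means mean normalized replicate activation at least 10% and every replicate at or above 10%; inconclusive means only one of the two criteria met; inactive means mean below 10% and not all replicates reach 10%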;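 further: 0% = median of on-plate neutral control wells and 100% = ellipticine 6 µM median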
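System: 68-5-11 XiGFP fibroblast line | Buffer or medium: DMEM containing 5-aza-dC | Compound: Single point | Times: Compounds 3 days, fix/stain 15 min at room temperature | Benchmarks: Positive control ellipticine, 6 µM final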
F508del corr – F508del CFTR correction, initial screen, CFBE line, single point. CFBE cells, YFP halide quenching; stimulated with forskolin plus potentiator P3; % fluorescence drop versus neutral controls. activity (quench increase), % at 7.58 µM. actives 0.36% (n = 350,000);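 active means mean added fluorescence quench of at least 8% versus neutral control, with both replicates also reaching 8%; inconclusive means only one of the mean or replicate conditions met; inactive means mean below 8% and not both replicates reaching 8%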;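 further: cells transiently co-express mutant CFTR-F508del with the halide-sensitive YFP; corrector assay measuring rescue of mutant channel to the surface after 24 h compound exposure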
FN deposition inh – inhibitors of fibronectin matrix deposition, primary screen, AH1F cells, Alexa488-fibronectin fluorescence, plate reader; AH1F fibroblasts, overnight; inhibition, % at 12.6 µM; actives 0.086% (n = 350,000);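 active means mean inhibition across replicates of 30% or more, regardless of how many single replicates reach that level; inconclusive means mean under 30% yet at least half of replicates reach 30%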;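 further: positive control wells lacked labelled fibronectin entirely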
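Material: AH1F fibroblast monolayer depositing Alexa488-labelled fibronectin into matrix | Input: 10000 AH1F cells/well | Medium: DMEM plus 2% serum, read in PBS | Reagent: Alexa488-fibronectin, 24 nM final in well | Compound dosing: One dose per compound, pinned | Schedule: 1 h adhesion, overnight exposure | Measured by: Fluorescence at 485 nm excitation, 525 nm emission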
An asterisk follows results filed as active; ? = inconclusive; . = no result given; ! = repeats disagree. Sampled rows, rich in hits. Any-hit rate of the full collection: about 1.9%.

SMILES	DENV2 CPE rescue	PGC1a acetyl inh	Cneo AK release	Xi reactivation	F508del corr	FN deposition inh
C[C@@H]1CN([C@H](C)CO)C(=O)c2cc(NC(=O)Nc3cccc4ccccc34)ccc2O[C@@H]1CN(C)C(=O)Nc1ccc2c(c1)OCO2	33*	-12	3	0	0	.
COc1ccc(C(=O)c2[nH]c(N)c(C(=O)NCCc3c[nH]c4ccccc34)c2-c2ccc(Cl)cc2)cc1	11	.	.	0	4	9
O=C(C1CCCCC1)N1CC(=O)N2[C@H](CO)[C@H](c3ccc(-c4cccnc4)cc3)[C@H]2C1	-9	4	.	0	0	.
CC[N+]1=C(C)C(C)(C)c2cc(C)ccc21	1	-6	-7	73*	-19	-39
O=C(O)c1cc(O)c2c(c1)C(=O)c1cccc(O)c1C2=O	79*	?	1	0	1	8
C[C@@H]1CN([C@H](C)CO)C(=O)c2cc(C#Cc3ccccc3)cnc2O[C@H]1CN(C)C(=O)CCN1CCCCC1	26*	4	5	-1	-2	.
COc1ccc2c3c(n(C)c2c1)[C@H](CO)N(Cc1ccncc1)CC31CN(C(=O)NC(C)C)C1	-12	-11	.	0	-1	.
COc1ccc(S(=O)(=O)N[C@H]2C=C[C@H](CC(=O)NCc3ccccc3F)O[C@H]2CO)cc1	-1	19	-4	0	5	-1
COc1cc(CO)cc(I)c1O[C@H]1C=C(C(=O)NCCO)C[C@@H](N(C(=O)c2cc3ccccc3oc2=O)C2CCCCCC2)[C@@H]1O	-1	.	-4	.	-1	.
Cc1ccc(C(=O)NNC(=O)c2ccc(S(=O)(=O)N3CCCCC3)cc2)cc1	-3	.	-1	0	9.8*	1
COCCNC(=O)C[C@@H]1CC[C@@H]2[C@H](COc3ccc(NC(=O)C4CCCC4)cc3C(=O)N2C)O1	0	2	45	0	1	9
CCOP(=O)(c1ccccc1)C(O)c1ccc([N+](=O)[O-])cc1 (configuration not stated)	39*	3	-1	0	-1	0
O=C(C[C@@H]1CC[C@H]2[C@@H](COC[C@@H](O)CN2Cc2ccc3c(c2)OCO3)O1)N1CCOCC1	30*	0	-6	0	-1	-6
COc1ccc(NC(=O)/C(Cl)=C(/Cl)S(=O)Cc2ccc(Cl)cc2)cn1 (configuration not stated)	-3	100*	.	0	-6	55*
O=C(NCc1ccc(F)cc1)[C@H]1[C@H](CO)[C@H]2Cn3c(cccc3=O)[C@@H]1N2CC1CCCC1	43*	.	-4	0	.	.
CO[C@H]1CC[C@H]2CCOc3c(C#N)cccc3C(=O)N(C)C[C@H](c3ccccc3)CC(=O)N(C)C[C@@H]1O2	-8	2	27	0	0	-8
C[C@H](CO)N1C[C@H](C)[C@H](CN(C)S(=O)(=O)c2cccs2)Oc2c(NC(=O)C3CCOCC3)cccc2C1=O	14	0	-2	0	3	1
COc1cccc(NC(=O)C[C@H]2CC[C@@H]3[C@@H](COc4ccc(NC(=O)C5CCCCC5)cc4C(=O)N3C)O2)c1	33*	0	-2	0	3	-1
COc1ccccc1-c1cn(CC[C@H]2CC[C@H](NC(=O)C3CCC3)[C@@H](CO)O2)nn1	7	-1	1	0	-2	.
CCOC(=O)[C@]12CCCC=C1N(Cc1ccco1)C(=O)[C@H](CC(=O)N1CCC(c3ccccc3)CC1)C2	38*	.	.	0	0	-5
CN(C[C@@H]1N[C@H](CO)[C@@H]1c1ccccc1)C(=O)c1ccccc1F	.	.	.	0	.	22
C/C=C/c1cnc2c(c1)C(=O)N([C@@H](C)CO)C[C@H](C)[C@@H](CN(C)C(=O)C1CCCCC1)O2	1	-3	0	-1	-1	.
C[C@@H]1CN([C@H](C)CO)C(=O)c2cc(NC(=O)Nc3ccc(F)cc3)ccc2O[C@@H](C)CCCCO[C@@H]1CN(C)Cc1ccc2c(c1)OCO2	23*	7	3	-1	-3	.
CO[C@H]1CN(C)C(=O)c2ccc(NC(=O)c3cc(C)on3)cc2OC[C@@H](C)N(C)C[C@@H]1C	21*	-19	-2	0	6	1
CNc1ccccc1C(=O)OCC(=O)c1ccccc1	32*	4	-10	.	0	.
SMILES	DENV2 CPE rescue	PGC1a acetyl inh	Cneo AK release	Xi reactivation	F508del corr	FN deposition inh
Cc1ccc(S(=O)(=O)N(C)C[C@H]2Oc3c(NC(=O)Nc4cccc5ccccc45)cccc3C(=O)N([C@H](C)CO)C[C@@H]2C)cc1	35*	-7	7	1	2	6
O=C(O)C[C@H]1C=C[C@@H](NC(=O)CCN2CCCCC2)[C@@H](CO)O1	97*	-5	.	0	1	8
CN1[C@@H]2Cn3c(ccc(-c4ccccc4)c3=O)[C@H]1[C@@H](C(=O)NCCCN1CCOCC1)[C@@H]2CO	17	.	36	0	-1	.
COc1ccc(COCCN2CCN(S(=O)(=O)c3ccc(C)cc3)CCC2=O)cc1	79*	.	.	0	2	6
CC(C)NC(=O)Nc1ccc2c(c1)C(=O)N([C@H](C)CO)C[C@@H](C)[C@@H](CN(C)S(=O)(=O)c1ccc(Cl)cc1)OCCCC[C@@H](C)O2	10	-12	-2	0	-5	12
C[C@H]1CN([C@@H](C)CO)C(=O)c2cc(-c3ccc(C#N)cc3)cnc2O[C@@H]1CN(C)Cc1ccccn1	-1	-7	-1	-1	0	-1
CCOc1ccc(S(=O)(=O)N2CCOCC2)cc1NC(=O)CSCC(=O)Nc1ccc(OC)cc1	1	.	3	0	20*	0
O=C(C1CC1)N1CC(=O)N2[C@H](CO)[C@@H](c3ccc(C#CCc4ccccc4)cc3)[C@@H]2C1	-1	-9	.	0	2	-8
COC(=O)C[C@H]1CC[C@H]2[C@@H](COc3ccc(NC(=O)NC(C)C)cc3C(=O)N2C)O1	17	1	1	0	1	-10
CS(=O)(=O)N1[C@@H]2c3ccc(-c4ccc(F)cc4)c(=O)n3C[C@H]1[C@H](CO)[C@H]2C(=O)N1CCOCC1	115*	.	5	1	.	.
N#C[C@H]1[C@H](c2ccccc2C2=CCCCC2)[C@@H](CO)N1S(=O)(=O)c1cccc(F)c1	31*	-25	.	0	-1	-14

Source: PubChem BioAssay
